PvdQ inh = P. aeruginosa PvdQ acylase inhibition. purified PvdQ acylase, fluorescence plate reader. hit rate 0.063% among 340,000. inhibition, % at 10 µM. AID 488965; in the data active means inhibition above about 30%, passing the limit was not always enough; inconclusive means no clear call, values can overlap the other calls
SR-BI HDL uptake = blocks mouse SR-BI lipid uptake from DiI-HDL. Q61009. ldlA[mSR-BI] CHO cells, DiI-HDL uptake fluorescence, 3 h. inhibition, % at 12.5 µM. hit rate 0.96% among 320,000;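 active means mean replicate inhibition of at least 70% and a set share of replicates each scoring 70 or more; inconclusive means meets just one of the two criteria; inactive means fails both criteria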
Ecoli rRNA inh = selective bacterial rRNA inhibition in E. coli; E. coli WT GFP vs humanized-ribosome RFP mutants, fluorescence, 24 h; hits give low values; DMSO median 0, no signal -100; GFP signal change (wild-type ribosome), % (no concentration beside the values); hit rate 1.6% among 350,000; AID 720706;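 active means significant combined selectivity score with lowered wild-type GFP, culture density cut under 30%, mutant RFP and density less affected; inactive means any of these conditions unmet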
dFosB act-1 = enhances mouse delta FosB homodimer DNA binding; P13346; purified delta FosB, TAMRA-CDK5 oligo fluorescence polarization; percent of positive-control signal above neutral wells; activation, % at 25 µM; hit rate 0.99% among 340,000; AID 493131;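 active means mean activation above about 17%, with every replicate also reaching it, limit read from the data, passing the limit was not always enough; inconclusive means only one of the two conditions met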
Target sequence (P13346 whole entry, looked up): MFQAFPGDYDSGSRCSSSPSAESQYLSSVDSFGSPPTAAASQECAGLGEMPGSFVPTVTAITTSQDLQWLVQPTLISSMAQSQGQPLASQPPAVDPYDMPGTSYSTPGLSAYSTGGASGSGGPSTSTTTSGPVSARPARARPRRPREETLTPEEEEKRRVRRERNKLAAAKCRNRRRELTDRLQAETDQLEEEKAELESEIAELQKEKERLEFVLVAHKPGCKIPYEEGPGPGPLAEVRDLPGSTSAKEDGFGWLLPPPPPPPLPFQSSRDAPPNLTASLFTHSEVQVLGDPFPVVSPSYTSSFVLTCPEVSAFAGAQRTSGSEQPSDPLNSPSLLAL
SR-BI DiI-HDL act = SR-BI HDL lipid transfer activation. CHO ldlA[mSR-BI] cells, DiI-HDL uptake fluorescence, 3 h; 100 = double the neutral-control signal. activation, % at 12.5 µM. hit rate 0.096% among 320,000. AID 504775;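 active means mean replicate activation of at least 60% and every replicate at or above 60%; inconclusive means mean or all-replicate condition met, but not both; inactive means mean below 60% and not all replicates reaching 60%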
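Assay system: CHO ldlA[mSR-BI] cells, LDL receptor-null, SR-BI overexpressing; medium: Ham's F12 with 0.5% BSA, HEPES 25 mM, pH 7.4; also added: DiI-HDL 10 µg/mL; timing: 3 h uptake period with compound, 37 °C; signal: DiI fluorescence, bottom read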
Xi reactivation = X-chromosome reactivation activator | XiGFP mouse fibroblasts, % GFP-positive cells imaging, 3 d; cells co-treated with 5-aza-dC sensitizer; scaled so ellipticine positive control = 100% | activation, % at 7.58 µM | hit rate 0.055% among 360,000 | AID 743238;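 active means mean normalized replicate activation at least 10% and every replicate at or above 10%; inconclusive means only one of the two criteria met; inactive means mean below 10% and not all replicates reach 10%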
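material = 68-5-11 XiGFP fibroblast line | medium = DMEM plus 5-aza-dC sensitizer | schedule = 3 days compound exposure | benchmarks = positive control ellipticine, 6 µM final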
dFosB act-2 = delta FosB (mouse) homodimer activation | shares compounds with dFosB act-1 | purified delta FosB, TAMRA-CDK5 oligo fluorescence polarization; normalised: neutral wells 0, positive control 100 | 2,400 tested, under 10 active | activation, % at 24.9 µM;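 active means highest replicate activation at or above 34% and every replicate reaching that threshold; inconclusive means meets only one of the two criteria; inactive means meets neither criterion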;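 further: higher polarization means more probe DNA bound by delta FosB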
A number is an active result; – = inactive; ? = inconclusive; · = not tested or not shown. In the library only some 2.6% were active in any assay of this set; here they are far more common.

SMILES	PvdQ inh	SR-BI HDL uptake	Ecoli rRNA inh	dFosB act-1	SR-BI DiI-HDL act	Xi reactivation	dFosB act-2
CCN(C(=O)COC(=O)CCc1ccccc1OC)c1c(N)n(Cc2ccccc2)c(=O)[nH]c1=O	–	–	–	27.7	–	–	–
NC(=O)C1CCN(C(=O)c2ccc(Oc3cc(Cl)cc(Cl)c3)o2)CC1	–	–	–	–	–	–	·
CC(=O)Nc1ccc(NC(=O)c2ccc(COc3ccccc3Br)o2)cc1	–	–	–	68.8	–	–	–
CCOc1nc(-c2ccccc2O)nc2ccccc12	–	–	–	–	–	·	·
CNC(=O)c1ccc(-c2nc(-c3ccccc3)cs2)cc1	–	–	–	–	–	–	·
CC(C)CNS(=O)(=O)c1cc(C(=O)N2CC(C)OC(C)C2)c(Cl)cc1Cl (stereo not given)	–	–	–	–	–	·	·
O=C(Nc1cccc(-c2cn3ccccc3n2)c1)c1cc2ccccc2oc1=O	–	–	–	61	–	·	–
Cc1oc(S(=O)(=O)N2CCOCC2)cc1C(=O)Nc1ccc(F)cc1	–	–	–	–	–	–	·
CN1C(=O)c2cc(NS(=O)(=O)c3ccccc3F)ccc2OC[C@@H]2O[C@H](CC(=O)NC3Cc4ccccc4C3)CC[C@@H]21	·	·	–	·	·	–	·
COc1ccc(C(=O)NCc2cn3c(C)csc3n2)cc1OC	–	–	–	–	–	·	·
Cc1ccc(Nc2nc(N)nc(CSc3nc4ccccc4s3)n2)cc1	–	–	·	53	–	·	–
Cc1ccc(S(=O)(=O)N2C[C@H]3[C@@H](c4ccccc42)[C@H](CO)N3Cc2cccnc2)cc1	·	·	–	·	·	–	·
O=C(Nc1nccs1)c1cc2c(s1)-c1ccccc1OC2	–	–	–	37	–	–	–
CCCNc1c(NS(=O)(=O)c2ccc3c(c2)CCCC3)c(=O)oc2ccccc12	–	–	·	59.7	–	·	–
CCCOc1ccc(-c2csc3ncn(Cc4ccc(C(=O)O)cc4)c(=O)c23)cc1	–	–	–	24	–	–	–
Cc1ccc(-c2cc(C(=O)N/N=C/C(Br)=C/c3ccccc3)n[nH]2)o1	–	–	–	–	–	–	·
CCCCN(CC)CCNC(=S)Nc1ccc2nc(N3CCN(C)CC3)cc(C)c2c1	–	–	–	21	–	–	–
CC(C)C[C@H]1CNC(=S)N1CC1CCCN1C[C@H](CC(C)C)N1C[C@H](Cc2ccc(O)cc2)N(CC2CCCCCC2)C1=S (stereo not given in full)	–	–	·	23.3	–	–	–
COc1cccc(-c2ccc(NC(=O)C3CCCN(CCCn4nc(C)cc4C)C3)cc2)c1 (stereo not given)	–	–	–	26.9	–	–	–
O=C(/C=C/c1ccccc1)Nc1nc(-c2ccncc2)cs1	–	–	–	17	–	–	–
CNC(=O)c1ccc(NC(=O)CC23CC4CC(CC(C4)C2)C3)cc1	–	–	–	–	–	–	·
CCN(CC)c1nc2c(s1)C(=O)NCCC2	–	–	·	–	–	·	·
Cc1ccc(NC(=O)CSc2nnc(-c3n[nH]c4ccccc34)n2-c2ccccc2)c(C)c1	–	–	·	–	–	–	·
Cc1cnc(NC(=O)c2cc3c(C)nn(Cc4ccccc4Cl)c3s2)s1	–	–	–	30.4	–	–	–
Cc1cc(N2CCN(C(=O)Nc3ccc(F)cc3F)CC2)c2ccccc2n1	–	–	·	–	–	·	·
SMILES	PvdQ inh	SR-BI HDL uptake	Ecoli rRNA inh	dFosB act-1	SR-BI DiI-HDL act	Xi reactivation	dFosB act-2
COc1ccccc1CNC(=O)CSc1nc(N)c(C#N)c(-c2cccs2)c1C#N	–	–	·	75	–	·	–
Cc1[nH]c2ccccc2c1C(c1ccncc1)N1CCN(c2ccccn2)CC1 (stereo not given)	–	–	–	–	–	–	·
O=C(NNC(=O)c1c(O)c2ccccc2[nH]c1=O)c1ccccc1Br	–	–	–	52	–	–	–
COc1ccc(Cn2c(=O)[nH]c3cc(C(=O)NCCCN4CCCC4)ccc3c2=O)cc1	–	–	·	–	–	·	·
O=C(C[C@@H]1C[C@H]2c3cc(NC(=O)NC4CCCCC4)ccc3O[C@H]2[C@H](CO)O1)NC1CCCC1	·	·	–	·	·	–	·
COc1cc(CCN2C(=O)c3cccc4cccc(c34)C2=O)c(S(=O)(=O)NCCCO)cc1OC	–	–	·	19.6	–	·	–
CC1(C(=O)NS(=O)(=O)c2cccc(Cl)c2)CCN1C(=O)C1(c2ccc(Cl)cc2)CC1 (stereo not given)	·	·	–	·	·	–	·
O=C(CCC(=O)NNC(=O)COc1ccc(Br)cc1Br)NCc1ccccc1	–	–	–	33.6	–	–	–
CCN1CCN(C(=O)c2ccc3c(c2)c(C)c(C)n3Cc2ccccc2)CC1	–	–	–	–	–	–	·
COc1cc(NC(=O)c2ccc3c(=O)n(Cc4ccco4)c(=S)[nH]c3c2)cc(OC)c1OC	–	·	·	30.8	·	·	–
COC(=O)[C@H](Cc1ccccc1)NC(=O)Cn1cnc(C(=O)Nc2ccc(C)c(C)c2)n1	–	–	–	–	–	–	·
COC(=O)c1[nH]c(=O)c2ccccc2c1O	–	–	·	–	–	·	·
COC(=O)CN(C(=S)Nc1ccc(F)cc1)C1CC(=O)N(c2ccc(OC)cc2)C1=O (stereo not given)	–	–	·	–	–	·	·
C/C(CCC1CC(C)OC1=O)=N\NC(N)=O (stereo not given)	·	·	–	·	·	–	·
O=C(Cn1nnc(-c2ccc(CN3CCOCC3)cc2)n1)Nc1nc(-c2ccccc2)cs1	–	–	·	25.2	–	·	–
COc1ccc2nc(SCC(=O)Nc3ccc4sc(C)nc4c3)c(C#N)cc2c1	–	–	·	21.1	–	·	–
O=C(CN(Cc1ccccc1)C(=O)CCC(=O)Nc1ccccn1)NCc1ccco1	–	–	·	–	–	·	·
Cc1[nH]n(-c2ccccc2)c(=O)c1C(=O)c1ccccc1	–	–	–	–	–	–	·
COc1ccc(N2C(=O)C(CC(=O)O)S/C2=N\N=C\c2cccs2)cc1 (stereo not given)	–	–	–	–	–	–	·
O=c1cc(NCc2ccc3c(c2)OCO3)[nH]c(=O)n1-c1ccc(Cl)cc1	–	–	·	19.6	–	·	–
CC(C)C[C@H]1CNC(=S)N1CC1CCCN1C[C@H](Cc1ccccc1)N1C[C@H](Cc2ccc(O)cc2)N(CC2CCCCC2)C1=S (stereo not given in full)	–	–	–	59.2	–	–	–
CC(C)CNS(=O)(=O)c1ccc(CCC(=O)N2CCOCC2)cc1	–	·	·	–	·	·	·
Cc1nn(C)cc1CN1CCC(n2nccc2NC(=O)CCCc2ccccc2)CC1	–	–	–	–	–	–	·
NS(=O)(=O)c1ccc(NC(=S)NC(=O)/C=C/c2cccs2)cc1	–	–	–	26	–	–	–

Screening results as filed in PubChem BioAssay.
